CSN deneddyl inh – CSN deneddylation inhibition | inhibition, % at 12.5 µM | Q92905 | actives 0.38% (n = 360,000) | Purified CSN, SCF-Nedd8-OG deneddylation, fluorescence polarization | AID 651999;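 active = pattern-corrected inhibition above about 35%, with an unprinted fluorescence ratio check between 0.5 and 1.5, limit read from the data, passing the limit was not always enough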;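 note: 0% = enzyme with substrate and 100% = substrate without enzyme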
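Test system: purified human Csn5 enzyme expressed in HEK293T cells. Amount: 0.24 nM enzyme. Reagent: SCFSkp2-Nedd8OG substrate at 10 nM final. Schedule: 90 min incubation of compound, enzyme and substrate at room temperature. Detection: fluorescence polarization. Read-out: % inhibition of substrate cleavage by Csn5.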
HNF4A DNA FP – change in binding of human HNF4 alpha to DNA. HNF4a-FITC DNA binding, fluorescence polarization, 1 h. P41235. activity change, % at 10 µM. actives 0.3% (n = 360,000). AID 1224865; in the data active = activity change above about 30%, passing the limit was not always enough
Target sequence (P41235 whole entry, looked up): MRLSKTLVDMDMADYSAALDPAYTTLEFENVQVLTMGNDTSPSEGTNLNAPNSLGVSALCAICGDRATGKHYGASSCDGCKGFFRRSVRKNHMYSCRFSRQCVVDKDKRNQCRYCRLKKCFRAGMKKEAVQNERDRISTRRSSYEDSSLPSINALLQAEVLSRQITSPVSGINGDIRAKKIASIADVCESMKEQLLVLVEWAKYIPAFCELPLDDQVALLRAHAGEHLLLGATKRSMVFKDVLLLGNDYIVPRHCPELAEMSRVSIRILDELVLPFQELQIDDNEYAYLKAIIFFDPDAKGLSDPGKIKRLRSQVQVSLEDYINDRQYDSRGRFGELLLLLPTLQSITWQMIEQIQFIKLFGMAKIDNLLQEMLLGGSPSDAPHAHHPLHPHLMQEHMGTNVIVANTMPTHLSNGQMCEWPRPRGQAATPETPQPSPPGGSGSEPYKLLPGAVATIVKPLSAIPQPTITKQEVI
ARFGAP1 inh – inhibits rat ARF GTPase activating protein 1 | Q62848 | Arfgap1-stimulated ARF1 GTP hydrolysis, GDP FP detection | inhibition, % at 16.5 µM | actives 0.26% (n = 360,000);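 active = inhibition above a per-plate limit, mean inhibition of low control wells plus 3 SD, cut at about 25% in these data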;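 note: 0% = DMSO wells with enzyme and 100% = wells lacking Arfgap1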
Target sequence (Q62848 1-136 limits assumed): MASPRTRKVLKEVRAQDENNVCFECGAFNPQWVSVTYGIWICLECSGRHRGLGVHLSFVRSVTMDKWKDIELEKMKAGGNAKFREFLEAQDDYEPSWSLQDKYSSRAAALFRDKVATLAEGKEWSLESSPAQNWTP
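Material: rat Arfgap1 GAP domain (His6, aa 1-136), purified enzyme. Also added: human ARF1(Δ1-17)-GTP substrate. Compound dosing: 16.5 µM single point, 1.26% DMSO. Timing: enzyme reaction 120 min at 25 °C after 20 min preincubation. Signal: GDP detection by fluorescence polarization. Read-out basis: percent inhibition of GAP-stimulated GDP formation, scaled between DMSO and no-Arfgap1 medians.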
ASAP1 GAP inh – blocks human ASAP1-stimulated Arf1 GTP hydrolysis. Q9ULH1. GDP FP detection. inhibition, % at 16.5 µM. actives 0.19% (n = 360,000). AID 624377; in the data active = inhibition above about 25%;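 note: 0% = vehicle with enzyme and substrate and 100% = no enzyme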
ARFGAP1 confirm – confirmation of rat ARFGAP1 inhibitors | actives 30% (n = 890) | inhibition, % at 16.5 µM | shares compounds with ARFGAP1 inh | ARFGAP1-stimulated ARF1 GTP hydrolysis, GDP tracer FP;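 active = average inhibition over triplicates above the hit cutoff set in the earlier primary screen, cut at about 25% in these data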;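 note: 0% = Arfgap1 plus ARF1-GTP with DMSO and 100% = wells lacking Arfgap1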
Numbers without * were called inactive; . = not tested or not shown. This is a sample that favours compounds with a hit; in the whole collection about 0.95% have one here.

SMILES	CSN deneddyl inh	HNF4A DNA FP	ARFGAP1 inh	ASAP1 GAP inh	ARFGAP1 confirm
CSCCC(NC(=O)OCc1ccccc1)C(=O)NCc1cccnc1 (stereo not drawn)	0	1	25*	4	3
CCOC(=O)Cc1csc(NC(=O)CSc2ncnc3c2cnn3-c2ccccc2Cl)n1	2	0	35*	0	1
CCC(=O)Nc1c(S(=O)(=O)c2ccccc2)c2nc3ccccc3nc2n1C(C)c1ccccc1 (stereo not drawn)	-2	0	12	8	.
O=[N+]([O-])c1cccc(/C=C/c2nc3ccc([N+](=O)[O-])cc3[nH]2)c1	8	-2	25*	7	26*
O=C(O)c1ccc(N=Cc2c(O)ccc3ccccc23)cc1	-1	12	4	9	.
CN(C)CCN1CCN(C2CN(Cc3cn(Cc4ccc(F)cc4)nn3)S(=O)(=O)C2)CC1 (stereo not drawn)	0	-1	-3	16	.
O=C(Nc1ccc2nn(-c3ccccc3)nc2c1)c1ccc2c(c1)OCO2	24	-2	26*	17	28*
O=C(COC(=O)CNC(=O)c1ccc(Cl)cc1Cl)NC1CCCCC1	-3	-1	27*	0	1
CCn1c(CSc2nc3ccccc3s2)nnc1SCC(=O)c1ccc(O)c(O)c1	5	-13	32*	-8	-1
COC(=O)C1=C(C)N(C)C(=NCC2CC2)NC1c1ccc(Cl)cc1 (stereo not drawn)	.	.	8	8	.
C=CC(=O)NC1CCCCN(CCC)C1=O (stereo not drawn)	.	.	4	4	.
Cc1ccc(/C=N/N2CCN(c3ccccn3)CC2)cc1	4	-1	3	9	.
CS(=O)(=O)c1ccc2c(c1)sc1nc(=O)c(/C=C3/C=CC(=O)C(O)=C3)c(N)n12	185	27	8	-3	.
CCOc1ccc(N2CC(C(=O)NNC(=O)c3ccc(F)cc3)CC2=O)cc1 (stereo not drawn)	3	-1	5	10	.
Cc1ccc2nc(SCC(=O)Nc3cccc(F)c3)nc(=O)n2c1	-1	0	54*	32*	47*
N#CCC(=O)NNC(=S)NC(=O)C(c1ccccc1)c1ccccc1	-4	2	-6	-9	.
Cc1cc(C)n2nc(SCC(=O)N/N=C/c3ccccc3F)nc2n1	-4	-2	27*	4	0
Cc1ccsc1C(=O)OCC(=O)N1CCOCC1	1	-2	35*	-16	-5
CCCCCCCCN1C(=O)[C@@H](CC(=O)NCCCN2CCCC2=O)C[C@@]2(C(=O)OC)C1=C[C@H](C1CCCC1)O[C@@H]2C	.	.	-4	-13	.
COc1ccc(-c2cc3ccccc3oc2=O)cc1NC(=O)c1cccnc1	-2	1	34*	21	34*
CC(C)(C)OC(=O)N1CCC[C@H]1C(=O)NCC1CCC(C(=O)O)CC1 (stereo partly drawn)	2	3	26*	5	-1
O=c1cc(Nc2ccc3c(c2)OCCO3)[nH]c(=O)n1Cc1ccc(F)cc1	-2	-6	27*	-4	-2
COC(=O)CCN1CCN(S(=O)(=O)c2ccccc2Br)CC1	1	-4	14	-7	.
CC(C)CCC(CCNCc1ccccn1)c1ccc(Cl)cc1 (stereo not drawn)	5	-1	31*	4	-9
COc1cc(O)c(CC=C(C)C)c(O)c1C(=O)CCc1ccc(O)cc1	0	5	29*	16	29*
SMILES	CSN deneddyl inh	HNF4A DNA FP	ARFGAP1 inh	ASAP1 GAP inh	ARFGAP1 confirm
C=CCN1C(=O)/C(=C/c2ccc(OCC(=O)O)cc2)S/C1=N/c1nccs1	6	4	2	-16	.
OC(c1ccc(-c2ccccc2)cc1)c1ncc(-c2ccc(C(F)(F)F)cc2)[nH]1 (stereo not drawn)	2	-3	39*	7	22
CCOC(=O)C1=C(CBr)NC(=O)NC1C (stereo not drawn)	6	-1	33*	9	0
C[C@@H]1COc2cc(N3CCC[C@H]3CO)ccc2S(=O)(=O)N1	1	3	-3	-1	.
CCN1C(=O)/C(=C/c2ccc(N3CCCC3)cc2)NC1=S	137	148	0	4	.
COc1ccc(OC)c(-n2nnnc2SCC(=O)Nc2ccc3c(c2)OCCO3)c1	6	1	49*	11	45*
COc1ccc(N2CCN(CC(=O)NCc3ccccc3)CC2)cc1	-2	0	1	13	.
O=C(NCc1ccccc1)[C@H]1CCCN1C(=O)[C@H]1CCCN1C(=O)c1cccc(Cl)c1	.	.	-2	6	.
Cc1cccc(/C=N/Nc2ccc3ccccc3n2)c1	3	5	25*	13	3
O=C(N/N=C/c1cccc([N+](=O)[O-])c1)c1ccc(COc2ccccc2-c2ccccc2)cc1	-15	2	35*	8	2
CCCCc1c(-c2ccccc2OC)ncn1C(C)c1ccccc1 (stereo not drawn)	.	.	9	6	.
COc1ccc(OC)c(C2C(C(=O)Nc3nc4ccccc4s3)=C(C)NC3=C2C(=O)CCC3)c1 (stereo not drawn)	0	3	25*	18	22
Cc1c(N2C(=O)/C(=C/c3ccccc3)SC2=S)c(=O)n(-c2ccccc2)n1C	-4	3	-7	4	.
Cc1[nH]n(-c2ccccc2)c(=O)c1C=Nc1ccc2[nH]c(=O)[nH]c2c1	13	2	4	-9	.
CC(C)C(=O)Nc1cc2c3c(c1)CCC(=O)N3CCC2	6	0	25*	-13	-9
Cc1ccc(S(=O)(=O)N2CCC(=O)N(CCOC(=O)Nc3ccc(C)c(C)c3)CC2)cc1	-1	-1	35*	13	0
COc1ccc(-c2[nH]ncc2/C=N/NC(=O)c2cccc([N+](=O)[O-])c2)cc1OC	-5	13	26*	22	52*
Cc1ccc(S(=O)(=O)N[C@@H](CC(C)C)C(=O)N2CCC(C(=O)N[C@H](C(=O)O)C(C)C)CC2)cc1	-6	0	11	-6	.
Cn1cc(CC(=O)Nc2ccc(Nc3cccnc3)c(Br)c2)c2ccccc21	.	.	8	-3	.
O=C(CNS(=O)(=O)c1ccc(Br)cc1)N1CCN(c2ccc(F)cc2)CC1	-5	5	28*	9	3
COc1ccc(CN2C(=O)CCC2(C)c2nnnn2Cc2ccccc2)cc1 (stereo not drawn)	-3	1	-14	4	.
O=C(N/N=C/c1ccc(Cl)cc1)C(=O)N1CCCCCC1	-4	1	25*	3	-6
COc1ccc(NC(=O)Nc2ccc(F)cc2)cn1	0	0	25*	-4	3
NC(=O)c1ccc(N=C2C(=O)Nc3ccc([N+](=O)[O-])cc32)cc1	18	-2	37*	40*	9
COC(=O)C1=C(C)N(Cc2cccc(C(F)(F)F)c2)C(=NCc2ccc(OC)cc2)NC1c1ccccc1C(F)(F)F (stereo not drawn)	.	.	8	3	.
O=C(COC(=O)/C=C/c1ccc2ccccc2n1)NNC(=O)c1ccccc1	7	7	49*	-16	-1
Cc1cccc(-c2n[nH]nc2C2=CC(=O)CC(C)(C)C2)c1	3	-5	42*	-2	-3

Assay outcomes from PubChem.
